ChEMBL document CHEMBL3525903 (Drug Metab Dispos, 2013)
Blank lines part the entries; values can stand above or below the compound they belong to.

Tests used:
[1] = target: T1, Solute carrier organic anion transporter family member 1B1 (Homo sapiens, UniProt Q9Y6L6); test: Inhibition of OATP1B1 (unknown origin) expressed in HEK293 cells assessed as reduction of [3H]E217betaG substrate uptake at 100 uM by liquid scintillation counting; format: ADME, cell-based; details: hek293, 100 µM
T1 sequence (Q9Y6L6 whole entry): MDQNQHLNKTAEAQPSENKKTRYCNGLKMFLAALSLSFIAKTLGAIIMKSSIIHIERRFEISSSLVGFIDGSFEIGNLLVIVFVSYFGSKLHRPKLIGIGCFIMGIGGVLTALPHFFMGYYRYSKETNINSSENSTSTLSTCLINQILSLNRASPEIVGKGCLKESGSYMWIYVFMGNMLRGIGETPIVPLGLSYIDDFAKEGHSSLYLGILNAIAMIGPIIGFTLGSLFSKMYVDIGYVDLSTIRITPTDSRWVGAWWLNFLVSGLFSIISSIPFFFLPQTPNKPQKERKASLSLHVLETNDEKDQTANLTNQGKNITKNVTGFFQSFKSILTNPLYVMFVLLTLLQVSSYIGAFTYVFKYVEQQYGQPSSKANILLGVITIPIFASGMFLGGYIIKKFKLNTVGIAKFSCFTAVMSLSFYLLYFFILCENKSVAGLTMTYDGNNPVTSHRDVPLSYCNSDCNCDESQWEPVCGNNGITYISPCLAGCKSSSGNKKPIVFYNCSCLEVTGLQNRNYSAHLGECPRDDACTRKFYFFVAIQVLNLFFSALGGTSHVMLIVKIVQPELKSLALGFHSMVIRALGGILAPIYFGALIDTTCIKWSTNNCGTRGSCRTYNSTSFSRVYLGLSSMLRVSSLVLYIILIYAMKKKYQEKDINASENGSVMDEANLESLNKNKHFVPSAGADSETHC
Summary of the method: (§1)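 HEK293 cells transiently transfected with OAT, OATP or OCT plasmid (FuGENE6; 24 h, then 24 h more with sodium butyrate), or stable OCTN1/OCTN2 lines; vector-transfected cells as control. Washed, preincubated 15–60 min at 37 °C in modified Krebs-Henseleit/25 mM HEPES buffer. Uptake of radiolabelled substrate, 100 µM inhibitor. Cells lysed in NaOH and counted by scintillation; counts normalised to medium radioactivity and Lowry protein; vector uptake subtracted.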

[2] = target: T2, Solute carrier organic anion transporter family member 1B3 (Homo sapiens, UniProt Q9NPD5); test: Inhibition of OATP1B3 (unknown origin) expressed in HEK293 cells assessed as reduction of [3H]CCK8 substrate uptake at 100 uM by liquid scintillation counting; format: ADME, cell-based; details: hek293, 100 µM; summary of the method: as §1
T2 sequence (Q9NPD5 whole entry): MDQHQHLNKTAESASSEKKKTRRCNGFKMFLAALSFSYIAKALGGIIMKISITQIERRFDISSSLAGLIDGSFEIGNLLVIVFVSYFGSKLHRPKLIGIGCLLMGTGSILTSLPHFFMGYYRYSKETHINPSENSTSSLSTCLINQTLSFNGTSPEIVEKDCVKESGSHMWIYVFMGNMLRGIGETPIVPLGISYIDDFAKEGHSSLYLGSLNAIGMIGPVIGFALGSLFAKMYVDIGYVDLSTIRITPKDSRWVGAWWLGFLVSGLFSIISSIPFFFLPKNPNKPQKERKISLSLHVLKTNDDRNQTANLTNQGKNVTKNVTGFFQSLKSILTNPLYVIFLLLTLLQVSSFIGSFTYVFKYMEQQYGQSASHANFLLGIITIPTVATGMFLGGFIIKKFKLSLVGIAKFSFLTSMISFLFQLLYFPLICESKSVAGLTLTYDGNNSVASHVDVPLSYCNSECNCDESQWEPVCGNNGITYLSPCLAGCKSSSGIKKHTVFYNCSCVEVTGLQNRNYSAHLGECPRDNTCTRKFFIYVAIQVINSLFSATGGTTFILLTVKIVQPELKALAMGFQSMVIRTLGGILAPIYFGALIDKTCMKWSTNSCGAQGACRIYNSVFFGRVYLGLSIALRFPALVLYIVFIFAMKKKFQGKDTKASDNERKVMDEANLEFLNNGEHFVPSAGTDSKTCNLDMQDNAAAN

[3] = target: T3, Solute carrier family 22 member 11 (Homo sapiens, UniProt Q9NSA0); test: Inhibition of OAT4 (unknown origin) expressed in HEK293 cells assessed as reduction of [3H]E-sul substrate uptake at 500 uM by liquid scintillation counting; format: ADME, cell-based; details: hek293, 500 µM
T3 sequence (Q9NSA0 whole entry): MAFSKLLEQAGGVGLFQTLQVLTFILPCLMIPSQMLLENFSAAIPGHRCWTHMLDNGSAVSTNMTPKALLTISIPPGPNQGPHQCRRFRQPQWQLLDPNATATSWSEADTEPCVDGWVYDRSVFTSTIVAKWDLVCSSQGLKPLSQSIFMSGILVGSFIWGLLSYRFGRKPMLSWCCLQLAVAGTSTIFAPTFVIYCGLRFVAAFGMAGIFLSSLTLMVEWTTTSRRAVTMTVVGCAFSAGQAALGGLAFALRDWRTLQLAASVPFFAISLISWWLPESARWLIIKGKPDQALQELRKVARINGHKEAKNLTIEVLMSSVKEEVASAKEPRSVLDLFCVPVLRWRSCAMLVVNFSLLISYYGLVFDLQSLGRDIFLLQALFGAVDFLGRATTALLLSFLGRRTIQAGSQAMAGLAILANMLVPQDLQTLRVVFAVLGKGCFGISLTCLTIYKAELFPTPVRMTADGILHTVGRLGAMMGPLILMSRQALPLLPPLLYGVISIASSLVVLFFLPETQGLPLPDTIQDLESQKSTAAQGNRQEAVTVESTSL
Summary of the method: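 HEK293 cells transfected with OAT4, incubated with 0.1 μM [3H]E-sul and probenecid 500 µM as the inhibitor. Uptake counted by scintillation, normalised to protein, with vector uptake subtracted.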

[4] = target: T4, Organic anion transporter 3 (Homo sapiens, UniProt Q8TCC7); test: Inhibition of OAT3 (unknown origin) expressed in HEK293 cells assessed as reduction of [3H]E-sul substrate uptake at 100 uM by liquid scintillation counting; format: ADME, cell-based; details: hek293, 100 µM; summary of the method: as §1
T4 sequence (Q8TCC7 whole entry): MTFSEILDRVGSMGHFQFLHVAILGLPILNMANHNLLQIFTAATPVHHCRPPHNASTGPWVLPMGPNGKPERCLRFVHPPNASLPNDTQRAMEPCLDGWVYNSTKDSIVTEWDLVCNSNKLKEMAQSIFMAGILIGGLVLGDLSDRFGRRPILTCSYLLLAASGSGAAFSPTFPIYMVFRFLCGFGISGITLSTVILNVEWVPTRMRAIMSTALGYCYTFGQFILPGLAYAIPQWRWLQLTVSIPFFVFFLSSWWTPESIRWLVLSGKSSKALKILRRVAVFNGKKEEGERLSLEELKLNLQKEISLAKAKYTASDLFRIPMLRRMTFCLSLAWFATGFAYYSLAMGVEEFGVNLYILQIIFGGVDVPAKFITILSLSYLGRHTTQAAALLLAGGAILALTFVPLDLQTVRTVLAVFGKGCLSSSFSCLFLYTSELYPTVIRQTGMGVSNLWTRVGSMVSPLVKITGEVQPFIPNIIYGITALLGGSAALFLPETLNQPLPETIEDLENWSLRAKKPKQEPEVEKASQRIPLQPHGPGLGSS

[5] = target: ATP-binding cassette sub-family C member 2 (Homo sapiens, UniProt Q92887); test: Inhibition of human MRP2 expressed in MDCK2 cells assessed as reduction of [3H]E217betaG substrate transport at 25 uM by liquid scintillation counting; format: ADME, cell-based; details: mdck-ii
Summary of the method: (§2)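 Membrane vesicles made from MDCKII cells expressing BCRP or MRP2, and from parental cells (1 μg/μL protein). Run in Tris-sucrose buffer, pH 7.4, with 10 mM MgCl2, creatine phosphokinase and ATP, or AMP as control. Substrates: 0.035 μM [3H]E-sul for BCRP, 2 min; 0.033 μM [3H]E217βG for MRP2, 5 min; both at 37 °C. Stopped ice-cold, filtered, and counted by scintillation.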

OCTN2 = target: T5, OCTN2 (Homo sapiens, UniProt O76082); test: Inhibition of OCTN2 (unknown origin) expressed in HEK293 cells assessed as reduction of [3H]carnitine substrate uptake at 1500 uM by liquid scintillation counting; format: cell-based; details: HEK293 cells expressing OCTN2, probe [3H]carnitine
T5 sequence (O76082 whole entry): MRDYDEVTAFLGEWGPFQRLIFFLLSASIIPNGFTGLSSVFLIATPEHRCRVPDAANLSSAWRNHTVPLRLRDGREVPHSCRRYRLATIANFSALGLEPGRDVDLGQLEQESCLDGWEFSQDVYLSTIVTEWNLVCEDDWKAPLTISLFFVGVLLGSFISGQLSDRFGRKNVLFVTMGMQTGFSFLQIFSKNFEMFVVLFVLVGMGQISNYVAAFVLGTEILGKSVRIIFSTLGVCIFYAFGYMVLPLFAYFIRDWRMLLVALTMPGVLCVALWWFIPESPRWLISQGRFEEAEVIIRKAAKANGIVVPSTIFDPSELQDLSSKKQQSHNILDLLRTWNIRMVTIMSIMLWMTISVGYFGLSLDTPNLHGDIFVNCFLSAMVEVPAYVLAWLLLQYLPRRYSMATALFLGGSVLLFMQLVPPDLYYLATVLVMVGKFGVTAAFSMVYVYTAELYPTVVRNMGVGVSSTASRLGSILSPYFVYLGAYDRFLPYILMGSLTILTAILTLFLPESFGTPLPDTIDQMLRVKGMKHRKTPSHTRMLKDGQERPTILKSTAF
Summary of the method: (§3)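 HEK293 cells stably expressing OCTN1 or OCTN2, cultured two days before the assay. Quinidine 1500 µM tested against [3H]ergothioneine (1 μM, OCTN1) or [3H]carnitine (0.1 μM, OCTN2). Vector-cell uptake subtracted.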

OCTN1 (SLC22A4) = target: T6, OCTN1 (SLC22A4) (Homo sapiens, UniProt Q9H015); test: Inhibition of OCTN1 (unknown origin) expressed in HEK293 cells assessed as reduction of [3H]ergothioneine substrate uptake at 1500 uM by liquid scintillation counting; format: cell-based; details: HEK293 cells expressing OCTN1, probe [3H]ergothioneine; summary of the method: as §3
T6 sequence (Q9H015 whole entry): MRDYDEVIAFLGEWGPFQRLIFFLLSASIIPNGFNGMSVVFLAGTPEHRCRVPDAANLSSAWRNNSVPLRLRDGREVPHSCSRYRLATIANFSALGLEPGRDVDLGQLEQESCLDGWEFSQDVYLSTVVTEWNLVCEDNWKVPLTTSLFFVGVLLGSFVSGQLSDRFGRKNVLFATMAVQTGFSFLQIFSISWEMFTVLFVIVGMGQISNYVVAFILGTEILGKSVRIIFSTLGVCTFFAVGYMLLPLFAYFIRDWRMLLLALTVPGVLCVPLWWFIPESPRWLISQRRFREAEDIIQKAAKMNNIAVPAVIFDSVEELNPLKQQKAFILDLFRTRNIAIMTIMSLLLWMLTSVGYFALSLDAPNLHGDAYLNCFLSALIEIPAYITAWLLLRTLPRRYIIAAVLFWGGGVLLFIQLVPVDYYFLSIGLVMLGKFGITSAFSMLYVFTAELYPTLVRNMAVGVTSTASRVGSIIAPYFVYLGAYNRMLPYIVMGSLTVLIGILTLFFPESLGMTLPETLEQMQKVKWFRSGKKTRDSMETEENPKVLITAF

[6] = target: T7, Broad substrate specificity ATP-binding cassette transporter ABCG2 (Homo sapiens, UniProt Q9UNQ0); test: Inhibition of human BCRP expressed in MDCK2 cells assessed as reduction of [3H]E-sul substrate transport at 50 uM by liquid scintillation counting; format: ADME, cell-based; details: mdck-ii; summary of the method: as §2
T7 sequence (Q9UNQ0 whole entry): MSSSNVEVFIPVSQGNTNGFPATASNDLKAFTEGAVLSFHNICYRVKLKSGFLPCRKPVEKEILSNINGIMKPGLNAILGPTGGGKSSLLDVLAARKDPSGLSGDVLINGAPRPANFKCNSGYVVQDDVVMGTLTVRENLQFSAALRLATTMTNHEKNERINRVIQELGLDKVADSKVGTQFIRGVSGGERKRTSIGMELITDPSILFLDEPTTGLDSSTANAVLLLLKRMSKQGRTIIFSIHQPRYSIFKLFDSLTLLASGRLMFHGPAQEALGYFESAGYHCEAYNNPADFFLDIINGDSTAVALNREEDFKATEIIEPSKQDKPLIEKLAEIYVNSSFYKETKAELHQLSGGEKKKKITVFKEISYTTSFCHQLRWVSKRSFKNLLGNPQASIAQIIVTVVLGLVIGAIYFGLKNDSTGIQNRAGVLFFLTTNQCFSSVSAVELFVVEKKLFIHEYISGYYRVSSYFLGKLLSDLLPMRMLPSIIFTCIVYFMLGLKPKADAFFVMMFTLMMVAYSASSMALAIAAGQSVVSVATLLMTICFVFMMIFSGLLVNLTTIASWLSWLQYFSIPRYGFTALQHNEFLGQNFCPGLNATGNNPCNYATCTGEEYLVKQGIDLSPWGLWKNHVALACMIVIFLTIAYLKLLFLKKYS

Sequence of ATP-binding cassette sub-family C member 2 (Q92887 whole entry): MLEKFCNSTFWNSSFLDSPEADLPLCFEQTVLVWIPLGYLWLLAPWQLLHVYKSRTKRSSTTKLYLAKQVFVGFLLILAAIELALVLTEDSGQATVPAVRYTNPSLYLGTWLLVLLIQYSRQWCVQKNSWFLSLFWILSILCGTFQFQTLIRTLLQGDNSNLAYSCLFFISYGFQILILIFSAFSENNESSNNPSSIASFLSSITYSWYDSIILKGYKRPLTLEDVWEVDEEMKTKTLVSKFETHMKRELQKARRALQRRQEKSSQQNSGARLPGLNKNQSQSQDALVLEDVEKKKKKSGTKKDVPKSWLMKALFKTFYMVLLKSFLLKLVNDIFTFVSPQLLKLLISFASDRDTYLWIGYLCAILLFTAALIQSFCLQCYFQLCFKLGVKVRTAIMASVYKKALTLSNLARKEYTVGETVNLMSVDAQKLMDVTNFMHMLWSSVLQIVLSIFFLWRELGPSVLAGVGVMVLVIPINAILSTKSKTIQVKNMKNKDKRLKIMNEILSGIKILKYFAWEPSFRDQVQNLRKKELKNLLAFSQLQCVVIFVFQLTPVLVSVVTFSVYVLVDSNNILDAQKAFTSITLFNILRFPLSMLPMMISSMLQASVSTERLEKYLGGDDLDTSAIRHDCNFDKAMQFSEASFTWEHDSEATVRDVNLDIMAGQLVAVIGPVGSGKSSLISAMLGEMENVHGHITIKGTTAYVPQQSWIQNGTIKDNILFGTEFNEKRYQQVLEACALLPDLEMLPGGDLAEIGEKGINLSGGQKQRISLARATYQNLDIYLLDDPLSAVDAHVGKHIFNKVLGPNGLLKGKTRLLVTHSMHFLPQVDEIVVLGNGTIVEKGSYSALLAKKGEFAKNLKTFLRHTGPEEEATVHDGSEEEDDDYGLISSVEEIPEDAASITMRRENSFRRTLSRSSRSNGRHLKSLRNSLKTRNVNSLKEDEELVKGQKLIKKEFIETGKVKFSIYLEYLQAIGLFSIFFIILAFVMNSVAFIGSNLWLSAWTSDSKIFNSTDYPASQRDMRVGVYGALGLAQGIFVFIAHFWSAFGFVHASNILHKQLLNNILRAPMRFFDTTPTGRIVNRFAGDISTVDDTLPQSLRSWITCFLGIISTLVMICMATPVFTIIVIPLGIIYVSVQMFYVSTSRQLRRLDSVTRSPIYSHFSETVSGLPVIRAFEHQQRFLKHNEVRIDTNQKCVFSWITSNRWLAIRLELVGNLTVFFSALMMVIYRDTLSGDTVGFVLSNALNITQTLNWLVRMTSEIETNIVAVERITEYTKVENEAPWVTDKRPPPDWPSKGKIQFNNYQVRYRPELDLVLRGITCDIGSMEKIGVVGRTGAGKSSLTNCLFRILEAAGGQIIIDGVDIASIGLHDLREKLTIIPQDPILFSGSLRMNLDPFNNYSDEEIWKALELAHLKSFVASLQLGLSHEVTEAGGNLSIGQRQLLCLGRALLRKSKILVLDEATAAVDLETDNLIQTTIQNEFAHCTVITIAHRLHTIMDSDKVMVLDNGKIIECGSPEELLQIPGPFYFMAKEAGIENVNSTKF

- inhibition (INH) [5]: Active
Compound: CN(C)C(=O)CCSC(SCCC(=O)O)c1cccc(/C=C/c2ccc3ccc(Cl)cc3n2)c1 (stereo not drawn) [MK-571]

- inhibition (INH) [6]: Active
Compound: COc1cc2nc(N3CCN(C(=O)c4ccco4)CC3)nc(N)c2cc1OC [PRAZOSIN]

Continued, compound first:

Compound: CO[C@H]1/C=C/O[C@@]2(C)Oc3c(C)c(O)c4c(O)c(c(/C=N/N5CCN(C)CC5)c(O)c4c3C2=O)NC(=O)/C(C)=C\C=C\[C@H](C)[C@H](O)[C@@H](C)[C@@H](O)[C@@H](C)[C@H](OC(C)=O)[C@@H]1C [RIFAMPIN]
- inhibition (INH) [1]: 98.4%
- inhibition (INH) [2]: 97.4%

Compound: CCCN(CCC)S(=O)(=O)c1ccc(C(=O)O)cc1 [PROBENECID]
- inhibition (INH) [3]: 81.4%
- inhibition (INH) [4]: 88.5%

Compound: C=C[C@H]1C[N@@]2CC[C@H]1C[C@@H]2[C@@H](O)c1ccnc2ccc(OC)cc12 [QUINIDINE]
- inhibition at 1500 µM (OCTN2): 89.9%
- inhibition at 1500 µM (OCTN1 (SLC22A4)): 83.9%
